From ChEMBL document CHEMBL1212850, “Synthesis and biological evaluation of arylidene analogues of Meldrum's acid as a new class of antimalarial and antioxidant agents” (Bioorg Med Chem, 2010) come the findings set out here.

The IC50 is the concentration that gives 50% inhibition. By inhibition is commonly meant how much of the control response was suppressed.

Test [1] relates to Plasmodium falciparum. Kind of test: Antimalarial activity against Plasmodium falciparum infected in human O+ erythrocytes after 48 hrs by HRP2-ELISA method. It is filed as functional, organism-based.
For test [2], the system named is Radical scavenging activity. As to the kind of experiment: Antioxidant activity assessed as DPPH free radical scavenging activity at 100 uM after 1 hr. In kind it is functional. The gist of the method: (§1)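 Test compound at various concentrations added to 60 µM methanolic DPPH. Held 1 h at room temperature, then absorbance read at 517 nm; trolox used as reference standard. Values from three experiments.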
For orientation: The DPPH test is a chemical assay of radical scavenging.

Test [3] is described as follows: Antioxidant activity assessed as ABTS free radical scavenging activity at 100 uM after 12 hrs. It is filed as functional. A digest of the protocol: (§2)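 ABTS radical cation made by mixing 7 mM ABTS stock with 2.45 mM potassium persulfate, left 12 h in dark. Ethanolic compound solution added to ABTS solution, absorbance at 734 nm read after mixing up to 6 min. Reported as % ABTS radical scavenged; triplicate.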

Test [4] has as its system Radical scavenging activity. Kind of test: Antioxidant activity assessed as DPPH free radical scavenging activity after 1 hr. It is filed as functional. A digest of the protocol:
as §1

Test [5] in a line: Antioxidant activity assessed as ABTS free radical scavenging activity after 12 hrs. In kind it is functional. The gist of the method:
as §2

A value given as a limit tells only on which side of the number the result lay.

`CC1(C)OC(=O)C(=C/C=C/c2ccccc2)C(=O)O1`: in test [1], the IC50 stood at 24.3 µM. Moreover, the inhibition in test [2] was determined as 53.1%; in test [3], 20.2%.

Turning to `CCOc1cc(C=C2C(=O)OC(C)(C)OC2=O)ccc1O`, the IC50 in test [1] came out at 15.5 µM; in test [4] it was 39.1 µM; in test [5] it was 30.7 µM. Further, the inhibition was 66.2% in test [2] and 95.6% in test [3].

For the molecule `COc1cc(C=C2C(=O)OC(C)(C)OC2=O)ccc1O`, the figures for the IC50 in test [1], in test [4] and in test [5] were 9.68 µM, 24 µM and 30.5 µM, respectively. Besides, the inhibition came to 76% in test [2] and 92.6% in test [3].

With `COc1ccc(C=C2C(=O)OC(C)(C)OC2=O)cc1OC`, the IC50 in test [1] worked out at 26.1 µM. Besides, the inhibition in test [2] amounted to 4.74%; in test [3] it was 6.84%.

For `CC1(C)OC(=O)C2(OC2c2ccccc2)C(=O)O1` (stereo not drawn), the IC50 in test [1] was > 100 µM.

Take `COc1ccc(C=C2C(=O)OC(C)(C)OC2=O)c(OC)c1OC`: in test [1], 34.7 µM corresponded to half-maximal inhibition (IC50). The inhibition came out at 5.72% in test [2] and 13% in test [3].

In turn, `CC1(C)OC(=O)C(=Cc2ccccc2)C(=O)O1` returned an IC50 in test [1] of 37.8 µM.

As to `COc1cc(OC)c(OC)cc1C=C1C(=O)OC(C)(C)OC1=O`, in test [1], the IC50 was found to be 33.9 µM. Further, the inhibition came out at 6.23% in test [2] and 9.86% in test [3].

With `Cc1c(C)c2c(c(C)c1O)CCC(C)(C(=O)O)O2` (stereo not drawn) [TROLOX], the inhibition in test [2] amounted to 99.5%; in test [3], 99.1%. For the same molecule, the values for the IC50 in test [4] and in test [5] were 15.7 µM and 16.2 µM, respectively.

In test [1], `CN(C)c1ccc(C=C2C(=O)OC(C)(C)OC2=O)cc1` registered an IC50 of 35.2 µM. Also, the values for the inhibition in test [2] and in test [3] were 10.3% and 13.9%, respectively.

`COc1ccc2ccccc2c1C=C1C(=O)OC(C)(C)OC1=O` came in with an IC50 in test [1] of 31.8 µM. For the same molecule, the inhibition in test [2] was 9.48%; in test [3], 4.73%.

`O=C1CCCC(=O)C1=Cc1ccccc1`: the IC50 in test [1] is > 100 µM.

The molecule `CC1(C)OC(=O)C(=Cc2ccc3c(c2)OCO3)C(=O)O1` returned an IC50 in test [1] of 28.1 µM. Further, the inhibition in test [2] stood at 8.2%; in test [3] it was 8.25%.

The molecule `COc1cc(C=C2C(=O)OC(C)(C)OC2=O)cc(OC)c1OC` displayed a concentration for half-maximal inhibition (IC50) in test [1] of 20.2 µM. Moreover, the inhibition stood at 3.24% in test [2] and 5.33% in test [3].

Turning to `CC1(C)OC(=O)C(=Cc2c[nH]c3ccccc23)C(=O)O1`, the half-maximal inhibitory concentration (IC50) in test [1] stood at 41.7 µM. The inhibition is 1.79% in test [2] and 3.12% in test [3].

With `CC1(C)OC(=O)C(=Cc2cccs2)C(=O)O1`, in test [1], the IC50 was > 100 µM. The inhibition was determined as 6.32% in test [2] and 3.77% in test [3].

`CC1(C)OC(=O)C(=Cc2ccc3ccccc3c2)C(=O)O1` returned an IC50 in test [1] of 14.3 µM. Moreover, the values for the inhibition in test [2] and in test [3] were 20.6% and 17%, respectively.

`COc1cc(C=C2C(=O)OC(C)(C)OC2=O)ccc1OCc1ccccc1` returned a half-maximal inhibitory concentration (IC50) in test [1] of 37.2 µM. In addition, the figures for the inhibition in test [2] and in test [3] were 10.7% and 3.62%, respectively.

Regarding `CC1(C)OC(=O)C2(OC2c2ccccc2[N+](=O)[O-])C(=O)O1` (stereo not drawn), the IC50 in test [1] was > 100 µM.

`O=C1O[C@H]([C@@H](O)CO)C(O)=C1O` [ASCORBIC ACID]: the inhibition was determined as 99.4% in test [2] and 98% in test [3]. The IC50 in test [4] came to 22.4 µM; in test [5], 25.5 µM.

As to `CC1(C)OC(=O)C(=Cc2c3ccccc3cc3ccccc23)C(=O)O1`, the IC50 in test [1] was > 100 µM. For the same molecule, the inhibition in test [2] turned out to be 8.76%; in test [3], 10.7%.

In the case of `COc1ccc(OC)c(C=C2C(=O)OC(C)(C)OC2=O)c1`, in test [1], the IC50 amounted to 33.2 µM. Moreover, the values for the inhibition in test [2] and in test [3] were 12.2% and 13.8%, respectively.

With `CC1(C)OC(=O)C(=Cc2ccccc2[N+](=O)[O-])C(=O)O1`, the midpoint of inhibition in test [1], the IC50, lay at 39.6 µM. The figures for the inhibition in test [2] and in test [3] were 6.41% and 1.3%, respectively.

With `COc1ccc(C=C2C(=O)OC(C)(C)OC2=O)cc1OCc1ccccc1`, in test [1], half-maximal inhibition (IC50) required 36.1 µM.

`C[C@@H]1CC[C@H]2[C@@H](C)C(=O)O[C@@H]3O[C@@]4(C)CC[C@@H]1[C@]32OO4` [ARTEMISININ] yielded a concentration for half-maximal inhibition (IC50) in test [1] of 0.0028 µM.

In test [1], `CC1(C)OC(=O)C(=Cc2ccc(O)cc2)C(=O)O1` gave an IC50 of 34.6 µM. Also, the inhibition in test [2] worked out at 5.12%; in test [3] it was 14.4%.

For the molecule `COc1ccc(C=C2C(=O)OC(C)(C)OC2=O)cc1O`, the concentration for half-maximal inhibition (IC50) in test [1] is 12.4 µM; in test [4] it was 80 µM; in test [5] it was 72.2 µM. For the same molecule, the figures for the inhibition in test [2] and in test [3] were 40.2% and 52.8%, respectively.

In turn, `COc1ccc(C=C2C(=O)OC(C)(C)OC2=O)cc1` registered an IC50 in test [1] of 36.4 µM. Besides, the inhibition in test [2] was 5.81%; in test [3], 9.26%.

In turn, `CC1(C)OC(=O)C(=Cc2cccc3ccccc23)C(=O)O1` showed an IC50 in test [1] of 16.1 µM. In addition, the inhibition in test [2] amounted to 8.88%; in test [3] it was 7.55%.
